Lmaj promast – reduces viability of Leishmania major promastigotes; AID 1063; resazurin fluorescence viability; 9% of 200,000 active; inhibition, % at 10 µM; in the data active = inhibition above about 50%;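 also: promastigotes grown with compound for 44 hours at 28 °C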
CSC inhib – cancer stem cell inhibition; cancer stem cell-like cells viability, luminescence; inhibition, % at 7.5 µM; 1.1% of 300,000 active; in the data active = inhibition above about 75%; inconclusive = no clear call, values can overlap the other calls; tested in HMLE shEcad cells
Beta apoptosis – blocks beta cell apoptosis; INS-1E cytokine-induced death, ATP luminescence, 48 h; percent of positive-control rescue, neutral wells zero; protection from apoptosis, % (test concentration not listed); 0.8% of 300,000 active; AID 435005;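 active = Every replicate reaches about 75%, or at least half do and their mean reaches it too, limit read from the data; inconclusive = At least half of replicates reach the limit but their mean does not; inactive = Under half of replicates reach the limit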;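 also: 0% = cytokine-treated negative control wells and 100% = positive control rescue; higher means more ATP so stronger rescue from cytokine killing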
SKKanGAS inh – SKKanGAS growth inhibition | S. pyogenes SKKanGAS, kanamycin growth, BacTiter-Glo, 6 h | AID 1662 | 1.3% of 300,000 active | inhibition, % at 7.5 µM;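 active = mean replicate score, as percent of positive control median, at least 50; inconclusive = mean below 50 but one replicate at or above 50; inactive = mean and every replicate below 50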;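 also: strain carries kanamycin resistance gene driven by streptokinase promoter and grows in 40 µg/ml kanamycin; loss of luminescence reflects streptokinase promoter inhibition or plain growth inhibition; 0% = median of DMSO wells and 100% = positive control at its reference dose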
Mdm2 MdmX PPI – human Mdm2/MdmX binding inhibition. O15151+Q00987. SaOS-2 split-luciferase Mdm2/MdmX complementation, luminescence. inhibition, % at 8 µM. 3% of 330,000 active. AID 485346;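 active = inhibition of at least 50% at 8 µM in the primary screen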
T cruzi inh – blocks replication of Trypanosoma cruzi; T. cruzi beta-gal in NIH3T3, luminescence, 90 h; inhibition, % (test concentration not listed); 1.4% of 300,000 active; AID 1885;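 active = mean inhibition across valid replicates above about 55%, limit read from the data; inconclusive = mean below that limit but half or more replicates reach it; inactive = mean below it, under half of replicates reach it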;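 also: signal also drops with host cell toxicity which is not excluded here; 0% = plate median of DMSO wells and 100% = zero luminescence signal; higher percent means less beta-gal luminescence so fewer parasites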
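assay system = mouse NIH/3T3 fibroblasts infected with β-gal-expressing T. cruzi Tulahuen C4 | input = 5,000 NIH/3T3 host cells per well | buffer or medium = DMEM plus 2% FBS | timing = 3 h host attachment, then at least 90 h co-culture | measured by = GalScreen luminescence, 60 min | evaluation = luminescence reflecting intracellular parasite burden, expressed as percent inhibition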
An asterisk follows results filed as active; ? = inconclusive; / = no result given. Shown are actives, neighbours in structure and some others; about 9.4% of the full set was active somewhere.

SMILES	Lmaj promast	CSC inhib	Beta apoptosis	SKKanGAS inh	Mdm2 MdmX PPI	T cruzi inh
O=C(CCCN1CCC(c2ccccc2)C1)c1ccc2c(c1)OCCO2 (stereo not given)	95*	31	0	-3	-20	?
COc1cccc(NC(=O)CCS(=O)(=O)c2ccc3c(c2)oc(=O)n3C)c1	/	3	-2	-5	-10	8
O=C(NCc1ccco1)C12CC3CC(CC(C3)C1)C2	0	5	-7	-3	-31	-4
Cc1ccccc1C(=O)NC(=S)Nc1ccc(S(=O)(=O)N(C)c2ccccc2)cc1	100*	4	-3	13	31	15
CC1CCN(CCOc2cccc(Br)c2)CC1	71*	17	2	-1	-4	5
O=C(Nc1cccc(-c2cn3cccnc3n2)c1)c1ccc(Br)o1	100*	/	1	-7	-4	71*
COc1ccc(C2C(Oc3ccccc3)C(=O)N2c2cc(C)ccc2C)cc1OC (stereo not given)	3	11	2	11	-30	60*
CC(Oc1ccc2c(-c3ccccc3)cc(=O)oc2c1)C(=O)NCC(O)c1ccccc1 (stereo not given)	/	-17	-2	0	-8	11
CC(C)c1cccc(OCCCCN(C)C)c1	86*	-1	/	3	-20	65*
COc1cc(/C=N/N(C)c2ccccc2)cc(Cl)c1O	-1	56	-1	14	-37	-15
CC1CC(C)CN(S(=O)(=O)N2CCCC(C(=O)NCCc3ccccc3)C2)C1 (stereo not given)	/	-4	3	14	25	14
O=C(Cc1ccc(-n2c(=O)c3sccc3n(CC(=O)Nc3ccccc3F)c2=O)cc1)NCc1ccco1	-4	-12	4	4	5	4
CCCN1CCN(CCCNC(=S)Nc2ccc3nc(N4CCN(CC)CC4)cc(C)c3c2)CC1	26	44	-4	2	29	-15
O=C(N/N=C/c1cccc([N+](=O)[O-])c1)c1cccc(Br)c1	1	16	8	3	-9	-8
COc1ccc(-c2nnc3sc(-c4ccco4)nn23)cc1OC	36	4	-2	-3	12	5
O=c1c(-c2ccc(Cl)cc2)coc2c(CN3CCOCC3)c(O)ccc12	59*	-10	-1	0	-28	-3
CCN(CCCNC(=O)c1ccc(N2CCCC2=O)cc1)c1cccc(C)c1	79*	17	-3	2	-29	9
COc1ccc(CCNC(=O)c2cc(-c3ccccn3)nc3c(Cl)cccc23)cc1OC	10	4	12	-5	19	13
Cc1ccc(Nc2nnc(SCc3cc(=O)n4cc(C)ccc4n3)s2)cc1	68*	-10	-3	4	22	9
CCOc1cc(/C=N/OC(C)=O)ccc1OCc1ccccc1	7	-9	-1	0	-1	3
COc1cc(/C=N\Nc2nc3ccccc3[nH]2)cc(OC)c1OC	57*	6	12	94*	-9	35
CCCCCn1c(SCCc2ccccc2)nc2c1c(=O)[nH]c(=O)n2C	3	-7	/	5	9	22
CCS(=O)(=O)N1CCC(C(=O)Nc2cc(C)ccc2O)CC1	/	-6	-1	4	-6	-9
Cc1ccc(C)c(S(=O)(=O)N2CCN(C(=O)CCCc3c[nH]c4ccccc34)CC2)c1	/	29	3	15	28	64*
O=C(CSc1n[nH]c(=O)n1-c1cccnc1)Nc1ccccc1	/	-9	4	-5	-4	-8
SMILES	Lmaj promast	CSC inhib	Beta apoptosis	SKKanGAS inh	Mdm2 MdmX PPI	T cruzi inh
CC(=O)Nc1ccc(S(=O)(=O)Nc2nnc(CC(C)(C)C)s2)cc1	-6	-16	-3	1	15	-15
Cc1c(NC(=O)Cn2[nH]c(=O)c3ccccc3c2=O)c(=O)n(-c2ccccc2)n1C	2	-6	1	0	6	-5
C=CCNc1ncnc2c1[nH]c1ccc(Cl)cc12	100*	35	-3	-2	-16	10
CCc1cc2cc(C)cc(C)c2nc1SCC(=O)N1CCN(C(=O)c2ccco2)CC1	-1	116*	1	/	17	/
O=C1c2ccccc2C(=O)C1(CO)c1ccc(OC(F)F)cc1	/	13	3	5	-58	4
c1ccc(CSc2ccc(-c3cccnc3)nn2)cc1	-5	-1	0	-2	-78	-8
c1ccc(C(c2nnnn2C2CCCC2)N2CCN(c3nc4ccccc4s3)CC2)cc1 (stereo not given)	95*	-10	-5	16	18	71*
CCCCNC(=S)N1CCN(Cc2ccc3c(c2)OCO3)CC1	75*	7	2	2	7	-4
Cc1c(C(=O)NCCCN2CCOCC2)oc2c1C1(CCC2)SCCS1	88*	24	-11	1	-13	9
O=[N+]([O-])c1ccc(OCC(O)CN2CCN(c3ccccc3F)CC2)cc1 (stereo not given)	-1	7	-4	9	17	6
CCC(C)NCC(=O)Nc1cc(S(=O)(=O)N(CC)c2ccccc2)ccc1Cl (stereo not given)	64*	1	4	-4	38	30
Cc1cc(N2CCCCCC2)nc2ccccc12	91*	4	3	1	-9	14
CCOC(=O)C(=O)Nc1cc([N+](=O)[O-])ccc1C	32	-7	-2	-7	2	2
CCc1ccc(NC(=S)N(CCN2CCCCC2)Cc2ccco2)cc1	95*	/	-1	-1	-19	-5
CC(C)CNS(=O)(=O)c1cc2c3c(c1)CCC(=O)N3CCC2	/	9	-1	1	-18	6
COc1cccc(CNC(=O)CCC2CCCN(C(=O)c3ccccc3N(C)C)C2)c1 (stereo not given)	/	-8	1	-6	-9	4
Cc1ccc(SC(C)C(=O)Nc2ccncc2)cc1 (stereo not given)	93*	/	/	2	7	2
CC1Sc2n(c3ccccc3[n+]2C)N=C1c1ccccc1 (stereo not given)	99*	-3	37	-4	23	45
O=C1C2ON(c3ccccc3)C(c3cccnc3)C2C(=O)N1c1ccc(Cl)c(Cl)c1 (stereo not given)	-6	-11	/	-7	16	11
CCOc1ccc(OCCOCCNCCOC)cc1	70*	-10	-3	-9	-11	-6
CCCN(CCC)CC(O)CN(c1ccccc1)S(=O)(=O)c1ccc(C)cc1 (stereo not given)	97*	3	-3	-2	-3	23
CC(OC(=O)c1cccc(S(=O)(=O)N2CCOCC2)c1)C(=O)NC1CCCCC1C (stereo not given)	/	/	-2	/	-29	/
OCCOc1ccc(CN2CCCC(N3CCN(c4ccc(F)cc4)CC3)C2)cc1 (stereo not given)	/	2	/	3	-10	48
COc1ccc(C(=O)CSc2n[nH]c(-c3ccncc3)n2)cc1[N+](=O)[O-]	56*	-11	3	-3	0	0
Cc1ccccc1N1CCN(C(=S)c2ccccc2)CC1	57*	3	-6	-2	23	19
COCCNC(=O)C(c1ccc(C)cc1)N(Cc1cccs1)C(=O)CCC(=O)Nc1ccccn1 (stereo not given)	/	-6	-4	-4	2	15
OCCCNC(=S)Nc1ccc(Br)cc1Cl	/	7	-4	1	2	4

Bioassay records deposited in PubChem BioAssay by several laboratories.
